Measurements reported in ChEMBL document CHEMBL3244020, “Trichloroacetamidines, a new class of positive inotropic agents” (J Med Chem, 1978).
The source made the active and inactive calls. The rule behind the calls is not given here.

Experiments:
[1] = (§1) Positive inotropic activity in cat heart papillary muscle assessed as increase in contractile force at 10 ug/mL measured for 5 to 30 mins; type: functional, Felis catus, Muscle tissue
Procedure, shortened: (§2)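 Right-ventricular cat papillary muscles in Krebs–Henseleit at 37 °C, field-stimulated at 1/s (4–10 ms, 6–10 V). Muscles equilibrated about 90 min, until force fell to 25–30% of original. Compound added and force recorded at 5, 10, 20 and 30 min, followed by ouabain 0.5 μg/mL. Positives were retested on three more preparations at ≥3 concentrations. Scored as mg increase in contractile force.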

Felis catus [2] = species on record: Felis catus; assay: Positive inotropic activity in cat heart papillary muscle assessed as increase in contractile force up to 10 ug/mL measured for 5 to 30 mins in presence of beta-adrenergic inhibitor sotalol; type: functional, tissue-based
Procedure, shortened: (§3)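 Cat right-ventricular papillary muscle in Krebs–Henseleit at 37 °C, electrically driven at 1/s. Force recorded 5–30 min after compound, in the presence of the β-blocker sotalol at 10 μg/mL. Scored as mg increase in contractile force.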

Felis catus [3] = species on record: Felis catus; assay: Positive inotropic activity in cat heart papillary muscle assessed as increase in contractile force at 10 ug/mL measured for 5 to 30 mins in presence of beta-adrenergic inhibitor sotalol; type: functional, tissue-based; procedure, shortened: as §3
Felis catus [4] = species on record: Felis catus; assay: as §1; type: functional; details: Muscle tissue; procedure, shortened: as §2
[5] = Positive inotropic activity in cat heart papillary muscle assessed as concentration required to increase contractile force by 500 mg measured for 5 to 30 mins; type: functional, Felis catus, Muscle tissue; procedure, shortened: as §2
[6] = Positive inotropic activity in cat heart papillary muscle assessed as increase in contractile force at 2.5 ug/mL measured for 5 to 30 mins; type: functional, Felis catus, Muscle tissue; procedure, shortened: as §2
[7] = Positive inotropic activity in cat heart papillary muscle assessed as increase in contractile force at 0.156 ug/mL measured for 5 to 30 mins; type: functional, Felis catus, Muscle tissue
Procedure, shortened: (§4)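 Right-ventricular cat papillary muscles in Krebs–Henseleit solution at 37 °C, paced at 1/s (4–10 ms, 6–10 V square waves). Equilibrated about 90 min; compound added once force had fallen to 25–30% of original (1.5–2 h). Force recorded 5, 10, 20 and 30 min after addition, then ouabain 0.5 μg/mL added. Increase over 20% scored positive. Actives retested on three further preparations at ≥3 concentrations.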

[8] = (§5) Inhibition of guinea pig kidney Na+-K+ dependent ATPase after 10 to 20 mins; set-up: species or system Cavia porcellus; details: read-out: I50
Procedure, shortened: (§6)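 Partially purified membrane ATPase from calf heart or guinea pig renal cortex. Reaction started by final addition of enzyme. Incubated at 37 °C under air, with aliquots taken at 10 and 20 min. Liberated phosphate measured by the Lowry–Lopez method. I50 came from log inhibitor vs percent inhibition lines, at least three points. This was done only where acute inhibition was >50% at 1 × 10⁻³ M.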

[9] = Inhibition of guinea pig kidney Na+-K+ dependent ATPase preincubated for 30 mins measured after 10 to 20 mins; set-up: species or system Cavia porcellus; details: read-out: I50
Procedure, shortened: (§7)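 Partially purified membrane ATPase from calf heart or guinea pig renal cortex. Inhibitor plus enzyme were preincubated 30 min at 10× final concentrations, then added to the otherwise complete assay system. Incubated at 37 °C under air, with aliquots taken at 10 and 20 min. Liberated phosphate measured by the Lowry–Lopez method. I50 came from log inhibitor vs percent inhibition lines, at least three points.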

[10] = (§8) Inhibition of calf heart Na+-K+ dependent ATPase after 10 to 20 mins; set-up: species or system Bos taurus; details: read-out: I50; procedure, shortened: as §6
Felis catus [11] = species on record: Felis catus; assay: (§9) Positive inotropic activity in cat heart papillary muscle assessed as increase in contractile force at 0.63 ug/mL measured for 5 to 30 mins; type: functional; details: Muscle tissue
Procedure, shortened: (§10)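 Right-ventricular papillary muscles from cat hearts in a 100-mL bath of Krebs–Henseleit solution at 37 °C, driven electrically with square waves of 4–10 ms, 6–10 V, 1/s. Equilibrated about 90 min until force fell to 25–30% of initial. Compound added, contractile force read at 5, 10, 20 and 30 min, then ouabain 0.5 μg/mL as a responsiveness check. Positive inotropy means a rise above 20%.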

[12] = as §9; type: functional, Felis catus, Muscle tissue; procedure, shortened: as §10
Cavia porcellus = species on record: Cavia porcellus; assay: as §5; procedure, shortened: as §6
Felis catus [13] = species on record: Felis catus; assay: Positive inotropic activity in heart papillary muscle isolated from reserpine-treated cat assessed as increase in contractile force at 10 ug/mL measured for 5 to 30 mins; type: functional, tissue-based; details: Muscle tissue
Procedure, shortened: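 Cats pretreated with reserpine 0.5 mg/kg ip before papillary muscle isolation. Right-ventricular muscles kept in Krebs–Henseleit at 37 °C, stimulated at 1/s, and force recorded at 5–30 min after compound addition.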

[14] = Dissociation constant, pKa of the compound; type: physicochemical
Procedure, shortened: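 pKa determined in water or in 30% EtOH–70% H2O, depending on compound.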

[15] = Inhibition of calf heart Na+-K+ dependent ATPase preincubated for 30 mins measured after 10 to 20 mins; set-up: species or system Bos taurus; details: read-out: I50; procedure, shortened: as §7
[16] = Positive inotropic activity in cat heart papillary muscle assessed as increase in contractile force at 0.8 ug/mL measured for 5 mins (reference value: 1080 mg); type: functional, Felis catus, Muscle tissue
[17] = Positive inotropic activity in cat heart papillary muscle assessed as increase in contractile force at 2 ug/mL measured for 5 to 30 mins; type: functional, Felis catus, Muscle tissue; procedure, shortened: as §4
[18] = Positive inotropic activity in cat heart papillary muscle assessed as increase in contractile force at 0.5 ug/mL measured for 5 to 30 mins; type: functional, Felis catus, Muscle tissue; procedure, shortened: as §4
[19] = Positive inotropic activity in cat heart papillary muscle assessed as increase in contractile force at 1 ug/mL measured for 5 to 30 mins; type: functional, Felis catus, Muscle tissue; procedure, shortened: as §4
Canis familiaris = assay: Positive inotropic activity in Beagle dog assessed as increase in left ventricular contractile force at 50 mg/kg, iv; type: functional, organism-based; set-up: dose 50 mg/kg; details: Canis lupus familiaris, Heart left ventricle
Bos taurus = species on record: Bos taurus; assay: as §8; procedure, shortened: as §6

SMILES | Activity [1] [mg] | Activity (Felis catus [2]) | Activity [5] [µg/mL] | Activity [6] [mg] | other results
CN(C)C(=N)C(Cl)(Cl)Cl.Cl | >600 | Active |  |  | 
C/N=C(\N(C)C)C(Cl)(Cl)Cl |  |  |  |  | Activity (Felis catus [3]): inactive
O=C(NCCO)C(Cl)(Cl)Cl |  | Active |  |  | Activity (Felis catus [4]): inactive
N=C(NCCc1c[nH]c2ccccc12)C(Cl)(Cl)Cl | >600 | Active | 2.33 | 201 | Activity [7]: 201 mg; IC50 [8]: 150 µM; IC50 [9]: 4 µM; IC50 [10]: 33 µM
Cl.N=C(NCCc1ccc(O)c(O)c1)C(Cl)(Cl)Cl | 201 |  | >10 | <200 | Activity (Felis catus [3]): inactive; Activity (Felis catus [11]): inactive
CC(=O)Nc1ccc(OCC(O)CNC(=N)C(Cl)(Cl)Cl)cc1 (stereo not given) | 201 | Active |  |  | 
CNC(=N)C(Cl)(Cl)Cl.Cl | >600 |  | 0.98 | >600 | Activity (Felis catus [3]): inactive; Activity [12]: 201 mg; I50 (Cavia porcellus): inactive; IC50 [10]: 1000 µM
C[C@@H](NC(=N)C(Cl)(Cl)Cl)c1ccccc1 |  |  |  |  | Activity (Felis catus [4]): inactive
Cl.N=C(NCC1CC1)C(Cl)(Cl)Cl | 201 | Active | 3.21 | 201 | Activity [12]: <200 mg; Activity (Felis catus [13]): Active
N=C(NCc1cn(C(=O)c2ccccc2)c2ccccc12)C(Cl)(Cl)Cl | >600 | Active | 6.2 | 201 | Activity [12]: <200 mg; Activity (Felis catus [13]): Active
C=CCN(C)C(=N)C(Cl)(Cl)Cl.O=C(O)/C=C\C(=O)O | >600 | Active | 5.47 | 201 | Activity [12]: <200 mg
Cn1cc(CNC(=N)C(Cl)(Cl)Cl)c2ccccc21 | 201 | Active |  |  | 
CCCNC(=N)C(Cl)(Cl)Cl.Cl | >600 | Active | 2.22 | 201 | Activity [7]: < 200 mg
C=CCNC(=N)C(Cl)(Cl)Cl.Cl | >600 |  | 2.78 | 201 | Activity (Felis catus [3]): inactive; Activity (Felis catus [11]): inactive; Activity (Felis catus [13]): Active
N=C(NCc1ccccc1)C(Cl)(Cl)Cl | <200 | Active |  |  | 
N=C(NCC(O)COc1ccccc1)C(Cl)(Cl)Cl (stereo not given) | 201 | Active |  |  | 
COc1cccc(CNC(=N)C(Cl)(Cl)Cl)c1.Cl | 201 | Active | >10 |  | 
C/N=C(\NCC1CC1)C(Cl)(Cl)Cl.Cl | >600 | Active |  |  | 
COc1ccccc1CNC(=N)C(Cl)(Cl)Cl.Cl | 201 | Active | 4.75 | 201 | Activity [12]: <200 mg; Activity (Felis catus [13]): Active
N=C(NCCO)C(Cl)(Cl)Cl | >600 | Active | 5.5 | <200 | Activity (Felis catus [11]): inactive
Cl.N=C(NCCCO)C(Cl)(Cl)Cl | 201 | Active | >10 | <200 | 

SMILES | Activity [1] [mg] | Activity (Felis catus [2]) | Activity [5] [µg/mL] | Activity [6] [mg] | other results
ClC(Cl)(Cl)C1=NCCN1 | >600 | Active | 4.86 | 201 | Activity [12]: <200 mg
ClC(Cl)(Cl)C1=NCCCN1 | >600 |  | 2.77 | 201 | Activity (Felis catus [3]): inactive; Activity [7]: <200 mg
COc1ccc(CNC(=N)C(Cl)(Cl)Cl)cc1.Cl | >600 | Active | 4.99 | 201 | Activity [12]: <200 mg; Activity (Felis catus [13]): Active; pKa [14]: 6; IC50 [8]: 800 µM; IC50 [9]: 100 µM; IC50 [10]: 20 µM; IC50 [15]: 5 µM
COc1ccc(CNC(=N)C(F)(Cl)Cl)cc1 |  |  |  |  | pKa [14]: 6.18; IC50 [8]: 15 µM; IC50 [9]: 2 µM; IC50 [10]: 20 µM; IC50 [15]: 2 µM
C[C@H](NC(=N)C(Cl)(Cl)Cl)c1ccccc1.Cl | <200 | Active | >10 |  | 
N=C(NCC(O)c1ccccc1)C(Cl)(Cl)Cl (stereo not given) | >600 | Active |  |  | 
C=CCN(CC=C)C(=N)C(Cl)(Cl)Cl |  |  |  |  | Activity (Felis catus [4]): inactive
Cc1ccc(CNC(=N)C(Cl)(Cl)Cl)cc1.Cl | >600 | Active | 8.43 | <200 | Activity [12]: <200 mg
COC(CNC(=N)C(Cl)(Cl)Cl)COc1ccccc1 (stereo not given) | 201 | Active |  |  | 
Cl.N=C(NCCCNC(=N)C(Cl)(Cl)Cl)C(Cl)(Cl)Cl | <200 | Active | >10 |  | 
N=C(NCCc1ccc(O)cc1)C(Cl)(Cl)Cl | >600 | Active |  |  | 
CC(CCc1ccc(O)cc1)NCCc1ccc(O)c(O)c1 (stereo not given) [DOBUTAMINE] |  |  |  |  | Activity [16]: 1640 mg
N=C(Nc1ccccc1)C(Cl)(Cl)Cl |  |  |  |  | Activity (Felis catus [4]): inactive
C=CCN/C(=N\C)C(Cl)(Cl)Cl.Cl | >600 | Active | 3.89 | 201 | Activity (Felis catus [11]): inactive
N=C(NCCc1ccccc1)C(Cl)(Cl)Cl |  |  |  |  | Activity (Felis catus [4]): inactive
CC(=O)OC(CNC(=N)C(Cl)(Cl)Cl)COc1ccccc1.Cl (stereo not given) | >600 | Active | 4.96 | 201 | Activity [12]: <200 mg; Activity (Felis catus [13]): Active; IC50 [10]: 170 µM; IC50 [15]: 70 µM
C[C@@H]1O[C@@H](O[C@H]2C[C@@H](O)[C@]3(CO)[C@H]4[C@H](O)C[C@]5(C)[C@@H](C6=CC(=O)OC6)CC[C@]5(O)[C@@H]4CC[C@]3(O)C2)[C@H](O)[C@H](O)[C@H]1O [OUABAIN] |  |  |  |  | Activity [17]: >600 mg; Activity [18]: 201 mg; Activity [19]: >600 mg; Activity (Canis familiaris): Active; IC50 [8]: 0.5 µM; IC50 [10]: 0.5 µM; IC50 [15]: 0.2 µM
Cl.N=C(N)C(Cl)(Cl)Cl | >600 | Active | 2.68 | 201 | Activity [12]: <200 mg; Activity (Felis catus [13]): Active
COc1ccc(CNC(=N)C(Cl)(Cl)Br)cc1 |  |  |  |  | pKa [14]: 6.15
N=C(NCc1ccccc1CO)C(Cl)(Cl)Cl | 201 | Active |  |  | I50 (Cavia porcellus): inactive; I50 (Bos taurus): inactive
